In ChEMBL document CHEMBL4196162, “Target-Directed Self-Assembly of Homodimeric Drugs Against β-Tryptase” (ACS Med Chem Lett, 2018) one finds IC50 and inhibition data, which are given here for one molecule.

The source made the active and inactive calls. No cut-off for these calls is given here.

A short description of test [1]: Inhibition of beta-tryptase in human HMC1 cells assessed as decrease in A23187-induced degranulation in supernatant incubated for 2 hrs followed by A23187 addition measured after 1 hr. In kind it is cell-based. In a few lines: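 Cultured HMC1 human mast cells exposed to inhibitor (10 nM to 100 μM) for 2 h, then degranulated with 1 μM A23187 in PBS. After 1 h, supernatant tested for tryptase activity. IC50 and SEM from nonlinear regression with unconstrained Hill slope.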

The nature of test [2]: Inhibition of recombinant human lung beta-tryptase using N-tert-butoxycarbonyl-Gln-Ala-Arg-AMC as substrate incubated for 3 hrs followed by substrate addition measured every 30 secs for 15 mins in presence of 1 nM of tryptase. In a few lines:
(§1)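 Purified tryptase tested at several enzyme concentrations. IC50 from nonlinear regression with no Hill slope constraint.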

Test [3] can be described thus: Inhibition of beta-tryptase in human HMC1 cells assessed as decrease in A23187-induced degranulation in cell lysates incubated for 2 hrs followed by A23187 addition measured after 1 hr. In kind it is cell-based. The procedure, abridged:
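HMC1 human mast cell lysates tested for tryptase activity in the presence of inhibitor. IC50 and SEM from nonlinear regression with unconstrained Hill slope.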

Test [4] is described as follows: Inhibition of recombinant human lung beta-tryptase using N-tert-butoxycarbonyl-Gln-Ala-Arg-AMC as substrate incubated for 3 hrs followed by substrate addition measured every 30 secs for 15 mins in presence of 100 pM of tryptase. The procedure, abridged: as §1
The nature of test [5]: Inhibition of recombinant human lung beta-tryptase using N-tert-butoxycarbonyl-Gln-Ala-Arg-AMC as substrate incubated for 3 hrs followed by substrate addition measured every 30 secs for 15 mins in presence of 10 pM of tryptase. The procedure, abridged: as §1
For another test, the species on record is Homo sapiens. The test is described as follows: Reversal inhibition of recombinant human lung beta-tryptase assessed as recovery of enzymatic activity at 10 uM using N-tert-butoxycarbonyl-Gln-Ala-Arg-AMC as substrate measured over 216 hrs.

What is called IC50 is the midpoint of a concentration-inhibition curve. In the case of `NCc1cccc(C2CCN(C(=O)c3cccc(NC(=O)C(O)C4(O)CCC4)c3)CC2)c1` (stereo unspecified), the IC50 in test [1] amounted to 137 µM; in test [2], 8.1 µM; in test [3] it was 21.8 µM; in test [4], 0.17 µM; in test [5], 0.64 µM. In addition, the inhibition entry in the test filed under Homo sapiens is “Active”.
